Results taken from ChEMBL document CHEMBL4823250, “Discovery of thalidomide-based PROTAC small molecules as the highly efficient SHP2 degraders” (Eur J Med Chem, 2021).
pIC50: −log10 of the molar value.

Assays:
[1] = target: Protein cereblon/Tyrosine-protein phosphatase non-receptor type 11 (Homo sapiens, UniProt Q06124+Q96SW2); test: Protac activity at SHP2/CRBN in human MV4-11 cells assessed as SHP2 degradation at 8 nM measured after 12 hrs by Western blot analysis relative to control; assay type: cell-based
Procedure, shortened: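 MV4-11 cells (IMDM, 10% FBS, 37 °C, 5% CO2) plated at 1.0×10^6 cells/well and exposed 12 h to 8 or 200 nM. Lysis in RIPA with protease inhibitors, then SDS-PAGE, nitrocellulose transfer and anti-human SHP2 immunoblot. SHP2 signal normalized to GAPDH and percent degradation quantified by densitometry. Reported as the average of two independent measurements.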

[2] = system: MV4-11; test: Antiproliferative activity against human MV4-11 cells assessed as inhibition of cell proliferation measured after 72 hrs by MTS assay; assay type: functional, cell-based; details: MV4-11, 72 h
Procedure, shortened: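 MV4;11 (ATCC, STR-authenticated) in IMDM with 10% FBS, penicillin/streptomycin, 37 °C, 5% CO2. Seeded at 1.0–4.0 × 10^4 cells/well, rested 2 h, then exposed to 0.01% DMSO or graded compound concentrations for 72 h. MTS/PMS added for 2–4 h. IC50 from sigmoidal variable-slope nonlinear regression; mean ± SEM of at least three separate assays, each in triplicate.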

[3] = target: T1, Tyrosine-protein phosphatase non-receptor type 11 (Homo sapiens, UniProt Q06124); test: Inhibition of human SHP2 catalytic activity
T1 sequence (Q06124 whole entry): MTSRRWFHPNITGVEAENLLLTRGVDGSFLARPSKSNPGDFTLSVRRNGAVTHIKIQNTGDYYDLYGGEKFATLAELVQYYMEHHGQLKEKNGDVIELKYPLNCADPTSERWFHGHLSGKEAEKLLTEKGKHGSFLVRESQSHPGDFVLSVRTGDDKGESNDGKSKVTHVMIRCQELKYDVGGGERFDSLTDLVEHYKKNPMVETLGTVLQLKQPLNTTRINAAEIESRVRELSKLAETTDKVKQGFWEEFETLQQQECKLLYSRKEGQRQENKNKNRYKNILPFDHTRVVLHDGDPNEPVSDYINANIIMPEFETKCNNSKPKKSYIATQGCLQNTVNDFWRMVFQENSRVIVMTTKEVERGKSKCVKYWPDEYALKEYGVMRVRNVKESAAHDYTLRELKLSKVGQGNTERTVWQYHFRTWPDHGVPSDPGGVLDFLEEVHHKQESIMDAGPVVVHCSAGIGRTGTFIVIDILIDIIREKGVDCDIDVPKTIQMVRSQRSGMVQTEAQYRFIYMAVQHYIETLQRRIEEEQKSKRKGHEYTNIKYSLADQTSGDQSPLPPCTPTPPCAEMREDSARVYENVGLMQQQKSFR

Protein cereblon/Tyrosine-protein phosphatase non-receptor type 11, sequence (Q96SW2 whole entry partner, one chain of several): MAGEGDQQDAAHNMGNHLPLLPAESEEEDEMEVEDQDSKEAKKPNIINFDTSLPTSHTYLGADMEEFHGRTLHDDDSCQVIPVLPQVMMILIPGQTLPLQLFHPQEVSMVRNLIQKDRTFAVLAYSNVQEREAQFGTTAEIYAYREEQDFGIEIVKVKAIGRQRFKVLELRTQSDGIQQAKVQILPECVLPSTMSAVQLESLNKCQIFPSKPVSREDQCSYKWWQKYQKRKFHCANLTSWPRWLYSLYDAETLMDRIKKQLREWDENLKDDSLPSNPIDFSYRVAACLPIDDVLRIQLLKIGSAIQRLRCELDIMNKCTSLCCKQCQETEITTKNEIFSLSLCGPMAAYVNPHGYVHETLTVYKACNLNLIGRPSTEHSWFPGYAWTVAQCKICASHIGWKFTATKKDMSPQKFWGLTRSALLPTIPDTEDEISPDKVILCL

C[C@@H]1OCC2(CCN(c3cnc(Sc4cccc(NC(=O)CCC(=O)NCCOCCOCCNc5ccc6c(c5)C(=O)N(C5CCC(=O)NC5=O)C6=O)c4Cl)c(N)n3)CC2)[C@@H]1N (some centres undefined)
Activity [1]: < 5%

C[C@@H]1OCC2(CCN(c3cnc(Sc4cccc(NC(=O)CCC(=O)NCCCCCCCCCCCCNc5cccc6c5C(=O)N(C5CCC(=O)NC5=O)C6=O)c4Cl)c(N)n3)CC2)[C@@H]1N (some centres undefined)
Activity [1]: 18%

C[C@@H]1OCC2(CCN(c3cnc(Sc4cccc(NC(=O)CCC(=O)NCCCCCCCCCCCCCNc5cccc6c5C(=O)N(C5CCC(=O)NC5=O)C6=O)c4Cl)c(N)n3)CC2)[C@@H]1N (some centres undefined)
Activity [1]: 8%

C[C@@H]1OCC2(CCN(c3cnc(Sc4cccc(NC(=O)CCC(=O)NCCCOCCOCCOCCCNc5ccc6c(c5)C(=O)N(C5CCC(=O)NC5=O)C6=O)c4Cl)c(N)n3)CC2)[C@@H]1N (some centres undefined)
Activity [1]: 42%

C[C@@H]1OCC2(CCN(c3cnc(Sc4cccc(NC(=O)CCC(=O)NCCOCCOCCNc5cccc6c5C(=O)N(C5CCC(=O)NC5=O)C6=O)c4Cl)c(N)n3)CC2)[C@@H]1N (some centres undefined)
Activity [1]: 25%

C[C@@H]1OCC2(CCN(c3cnc(Sc4cccc(N)c4Cl)c(N)n3)CC2)[C@@H]1N
pIC50 [2]: 7.22
pIC50 [3]: 7.77

C[C@@H]1OCC2(CCN(c3cnc(Sc4cccc(NC(=O)CCC(=O)NCCOCCNc5ccc6c(c5)C(=O)N(C5CCC(=O)NC5=O)C6=O)c4Cl)c(N)n3)CC2)[C@@H]1N (some centres undefined)
Activity [1]: < 5%

C[C@@H]1OCC2(CCN(c3cnc(Sc4cccc(NC(=O)CCC(=O)NCCCCCCCCNc5cccc6c5C(=O)N(C5CCC(=O)NC5=O)C6=O)c4Cl)c(N)n3)CC2)[C@@H]1N (some centres undefined)
Activity [1]: 22%
